According to ChEMBL document CHEMBL1148606 (J Med Chem, 2006):

How the values were obtained:
Type in all cases: cell-based
Adenosine receptor A3 = biological target: T1, Adenosine receptor A3 (Homo sapiens, UniProt P0DMS8); assay: Displacement of [125I]AB-MECA from human adenosine A3 receptor transfected in CHO cells
T1 sequence (P0DMS8 whole entry): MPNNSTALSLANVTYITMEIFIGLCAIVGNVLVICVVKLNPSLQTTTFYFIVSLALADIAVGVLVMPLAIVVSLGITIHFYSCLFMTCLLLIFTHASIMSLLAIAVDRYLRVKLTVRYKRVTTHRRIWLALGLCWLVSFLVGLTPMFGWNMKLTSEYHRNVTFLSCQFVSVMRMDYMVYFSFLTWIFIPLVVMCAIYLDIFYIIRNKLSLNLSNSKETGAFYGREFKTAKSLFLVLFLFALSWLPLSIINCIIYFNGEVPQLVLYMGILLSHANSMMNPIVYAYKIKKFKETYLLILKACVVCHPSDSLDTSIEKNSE

Adenosine receptor A1 = biological target: T2, Adenosine receptor A1 (Homo sapiens, UniProt P30542); assay: Displacement of [3H]R-PIA from human adenosine A1 receptor transfected in CHO cells
T2 sequence (P30542 whole entry): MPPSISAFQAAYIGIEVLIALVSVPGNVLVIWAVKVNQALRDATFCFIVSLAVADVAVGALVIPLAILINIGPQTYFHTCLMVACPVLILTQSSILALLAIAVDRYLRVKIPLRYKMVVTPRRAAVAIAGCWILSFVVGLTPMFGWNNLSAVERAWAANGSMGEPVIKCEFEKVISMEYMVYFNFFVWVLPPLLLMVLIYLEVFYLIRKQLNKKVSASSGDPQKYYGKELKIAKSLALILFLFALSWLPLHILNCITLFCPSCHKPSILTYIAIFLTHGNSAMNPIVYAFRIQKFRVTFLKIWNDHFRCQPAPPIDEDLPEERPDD
Outline: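 Membranes (40 µg/tube) from CHO cells stably expressing human A1 receptor were incubated with 2 nM [3H]R-PIA at 25 °C for 60 min in 50 mM Tris·HCl pH 7.4 containing 10 mM MgCl2. Nonspecific binding defined with 10 µM CPA. Terminated by filtration through GF/B filters.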

Adenosine receptor A2a [1] = biological target: T3, Adenosine receptor A2a (Homo sapiens, UniProt P29274); assay: Displacement of [3H]CGS-21680 from human adenosine A2A receptor transfected in HEK293 cells
T3 sequence (P29274 whole entry): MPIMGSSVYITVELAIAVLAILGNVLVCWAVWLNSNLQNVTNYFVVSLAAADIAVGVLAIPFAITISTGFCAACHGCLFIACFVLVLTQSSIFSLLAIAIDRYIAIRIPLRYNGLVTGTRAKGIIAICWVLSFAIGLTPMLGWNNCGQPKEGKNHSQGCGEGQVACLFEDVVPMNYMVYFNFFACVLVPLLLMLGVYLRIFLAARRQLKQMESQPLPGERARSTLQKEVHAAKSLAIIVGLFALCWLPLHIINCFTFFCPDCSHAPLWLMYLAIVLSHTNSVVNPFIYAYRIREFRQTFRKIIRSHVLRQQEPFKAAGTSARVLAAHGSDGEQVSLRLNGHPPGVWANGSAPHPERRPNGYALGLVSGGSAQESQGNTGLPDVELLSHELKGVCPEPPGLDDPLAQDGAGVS
Outline: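 Membranes (20 µg/tube) from HEK-293 cells stably expressing human A2A receptor, incubated with 15 nM [3H]CGS21680 at 25 °C for 60 min in 50 mM Tris·HCl pH 7.4 with 10 mM MgCl2. Nonspecific binding defined with 10 µM NECA. Terminated by filtration through GF/B filters.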

Adenosine receptor A2a [2] = biological target: T3, Adenosine receptor A2a; assay: Inhibition of [3H]CGS-21680 binding to human adenosine A2A receptor transfected in HEK293 cells at 10 uM
[3] = biological target: T4, Adenosine receptor A1 (Homo sapiens) (UniProt P30542); assay: Inhibition of [3H]R-PIA binding to human adenosine A1 receptor transfected in CHO cells at 10 uM
T4 sequence (whole entry): T2 sequence (P30542 whole entry)

SMILES	Ki (Adenosine receptor A3) [nM]	Ki (Adenosine receptor A1) [nM]	Ki (Adenosine receptor A2a [1]) [nM]	inhibition (Adenosine receptor A2a [2]) [%]	inhibition [3] [%]
Cc1ccccc1CNc1nc(Cl)nc2c1ncn2[C@@H]1S[C@H](C(=O)NCC2CC2)[C@@H](O)[C@H]1O	29.7	1980	3890	–	–
Cc1ccccc1CNc1nc(Cl)nc2c1ncn2[C@@H]1S[C@H](C(=O)N(C)C)[C@@H](O)[C@H]1O	632	–	–	22.5	0
Cc1ccccc1CNc1nc(Cl)nc2c1ncn2[C@@H]1S[C@H](C(=O)N2CCC(Cc3ccccc3)CC2)[C@@H](O)[C@H]1O	49200	–	–	15	26
O=C([C@H]1S[C@@H](n2cnc3c(NCc4cccc(I)c4)nc(Cl)nc32)[C@H](O)[C@@H]1O)N1CCOCC1	510	–	–	4	18
CNc1nc(Cl)nc2c1ncn2[C@@H]1S[C@H](C(=O)NCCC(c2ccccc2)c2ccccc2)[C@@H](O)[C@H]1O	415	–	–	15	20
O=C(NCc1cccc(Cl)c1)[C@H]1S[C@@H](n2cnc3c(NCc4cccc(I)c4)nc(Cl)nc32)[C@H](O)[C@@H]1O	308	1710	–	28	–
O=C(NC1CCC1)[C@H]1S[C@@H](n2cnc3c(NCc4cccc(I)c4)nc(Cl)nc32)[C@H](O)[C@@H]1O	18.2	126	549	–	–
CC(C)CCNC(=O)[C@H]1S[C@@H](n2cnc3c(NCc4cccc(I)c4)nc(Cl)nc32)[C@H](O)[C@@H]1O	41.9	–	–	31	31
O=C([C@H]1S[C@@H](n2cnc3c(NC4CC4)nc(Cl)nc32)[C@H](O)[C@@H]1O)N1CCOCC1	4440	–	–	11	25
O=C(NCCc1ccccc1)[C@H]1S[C@@H](n2cnc3c(NCc4cccc(I)c4)nc(Cl)nc32)[C@H](O)[C@@H]1O	433	–	–	11	20
O=C([C@H]1S[C@@H](n2cnc3c(NCc4cccc(I)c4)nc(Cl)nc32)[C@H](O)[C@@H]1O)N1CCN(c2ccc(F)cc2)CC1	1440	–	–	12	24
O=C([C@H]1S[C@@H](n2cnc3c(NC4CC4)nc(Cl)nc32)[C@H](O)[C@@H]1O)N1CCC(Cc2ccccc2)CC1	4020	–	–	33	32
O=C(NCCC(c1ccccc1)c1ccccc1)[C@H]1S[C@@H](n2cnc3c(NCc4cccc(I)c4)nc(Cl)nc32)[C@H](O)[C@@H]1O	343	–	–	3	5
CCNC(=O)[C@H]1S[C@@H](n2cnc3c(NC4CCCC4)nc(Cl)nc32)[C@H](O)[C@@H]1O	–	2	149	–	–
CNc1nc(Cl)nc2c1ncn2[C@@H]1S[C@H](C(=O)N(C)C)[C@@H](O)[C@H]1O	1500	–	–	12	10
CNc1nc(Cl)nc2c1ncn2[C@@H]1S[C@H](C(=O)N2CCN(c3ccc(F)cc3)CC2)[C@@H](O)[C@H]1O	2700	–	–	34	28
CNc1nc(Cl)nc2c1ncn2[C@@H]1S[C@H](C(=O)N2CCC(Cc3ccccc3)CC2)[C@@H](O)[C@H]1O	3500	–	–	6	10
O=C(NCc1cccc(C(F)(F)F)c1)[C@H]1S[C@@H](n2cnc3c(NCc4cccc(I)c4)nc(Cl)nc32)[C@H](O)[C@@H]1O	354	–	–	11	0
CNc1nc(Cl)nc2c1ncn2[C@@H]1S[C@H](C(=O)N2CCOCC2)[C@@H](O)[C@H]1O	3870	–	–	24	4
O=C([C@H]1S[C@@H](n2cnc3c(NCc4cccc(I)c4)nc(Cl)nc32)[C@H](O)[C@@H]1O)N1CCC(Cc2ccccc2)CC1	878	–	–	17	38
Cc1ccccc1CNc1nc(Cl)nc2c1ncn2[C@@H]1S[C@H](C(=O)NC2CC2)[C@@H](O)[C@H]1O	27.8	76.7	202	–	–
CNc1nc(Cl)nc2c1ncn2[C@@H]1S[C@H](C(=O)NCCc2cccc(F)c2)[C@@H](O)[C@H]1O	85.6	–	–	30	15
Cc1ccccc1CNc1nc(Cl)nc2c1ncn2[C@@H]1S[C@H](C(=O)N2CCOCC2)[C@@H](O)[C@H]1O	7670	–	–	17	4
CNC(=O)[C@H]1S[C@@H](n2cnc3c(NC)nc(Cl)nc32)[C@H](O)[C@@H]1O	–	–	–	20	–

Further lines, results first:

Ki (Adenosine receptor A3) [nM]	Ki (Adenosine receptor A1) [nM]	Ki (Adenosine receptor A2a [1]) [nM]	inhibition (Adenosine receptor A2a [2]) [%]	inhibition [3] [%]	SMILES
5.56	4.6	325	–	–	O=C(NC1CC1)[C@H]1S[C@@H](n2cnc3c(NC4CC4)nc(Cl)nc32)[C@H](O)[C@@H]1O
4.27	13.9	921	–	–	CNC(=O)[C@H]1S[C@@H](n2cnc3c(NC4CCCC4)nc(Cl)nc32)[C@H](O)[C@@H]1O
1.1	638	–	44	–	CNc1nc(Cl)nc2c1ncn2[C@@H]1S[C@H](C(=O)NCC2CC2)[C@@H](O)[C@H]1O
2.5	75.8	429	–	–	CCNC(=O)[C@H]1S[C@@H](n2cnc3c(NCc4ccccc4C)nc(Cl)nc32)[C@H](O)[C@@H]1O
2.18	507	1320	–	–	CNC(=O)[C@H]1S[C@@H](n2cnc3c(NCc4ccccc4C)nc(Cl)nc32)[C@H](O)[C@@H]1O
17.4	–	–	41	67	CNc1nc(Cl)nc2c1ncn2[C@@H]1S[C@H](C(=O)NCc2cccc(F)c2)[C@@H](O)[C@H]1O
2.82	47.8	2770	–	–	CNc1nc(Cl)nc2c1ncn2[C@@H]1S[C@H](C(=O)NC2CC2)[C@@H](O)[C@H]1O
1.63	4070	–	14	–	CNc1nc(Cl)nc2c1ncn2[C@@H]1S[C@H](C(=O)NCCC(C)C)[C@@H](O)[C@H]1O
2.24	37.3	4890	–	–	CNC(=O)[C@H]1S[C@@H](n2cnc3c(NC4CC4)nc(Cl)nc32)[C@H](O)[C@@H]1O
0.89	144	292	–	–	CCNC(=O)[C@H]1S[C@@H](n2cnc3c(NCc4cccc(I)c4)nc(Cl)nc32)[C@H](O)[C@@H]1O
3.64	1720	2220	–	–	O=C(NCC1CC1)[C@H]1S[C@@H](n2cnc3c(NCc4cccc(I)c4)nc(Cl)nc32)[C@H](O)[C@@H]1O
2.96	92	326	–	–	O=C(NC1CC1)[C@H]1S[C@@H](n2cnc3c(NCc4cccc(I)c4)nc(Cl)nc32)[C@H](O)[C@@H]1O
0.67	3.2	604	–	–	CCNC(=O)[C@H]1S[C@@H](n2cnc3c(NC4CC4)nc(Cl)nc32)[C@H](O)[C@@H]1O
